# Neddylation inh: blocks human cullin neddylation. TR-FRET cullin neddylation, biochemical. inhibition, % at 25 µM. hit rate 0.58% among 360,000. AID 651699; in the data active = inhibition above about 36%
# HIF activator: HIF pathway transcriptional activation. activation, % at 7.5 µM (by protocol). hit rate 0.32% among 300,000. U2OS HRE-luciferase reporter, luminescence; normalized: DMSO 0%, desferrioxamine 100%;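 active = mean activation of at least 10% of the iron chelator positive control signal, with at least half of replicates also reaching 10%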
# Calb FLC: C. albicans growth modulation with fluconazole; C. albicans CaCi-2 + fluconazole, Alamar Blue growth, 48 h; hit rate 0.57% among 300,000; growth inhibition, % (no concentration beside the values);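 active = growth inhibition above about 58% in most replicates, limit read from the data, passing the limit was not always enough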;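 note: all wells also contain fluconazole at 8 µg/ml as a sub-toxic cotreatment; 0% = median of DMSO wells and 100% = median of geldanamycin control wells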
# proCasp3 act: procaspase-3 (human) activation; activation, % at 8.5 µM; P42574; AID 463141; hit rate 0.11% among 330,000; recombinant procaspase-3 D3A, Ac-DEVD-pNA absorbance 405 nm;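 active = activation above the mean of all tested compounds plus 3 SD, cut at about 21% in these data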;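 note: 0% = DMSO alone and 100% = DMSO wells spiked with extra 5 µM PC-3 D3A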
# Target sequence (P42574 whole entry D9A/D28A/D175A): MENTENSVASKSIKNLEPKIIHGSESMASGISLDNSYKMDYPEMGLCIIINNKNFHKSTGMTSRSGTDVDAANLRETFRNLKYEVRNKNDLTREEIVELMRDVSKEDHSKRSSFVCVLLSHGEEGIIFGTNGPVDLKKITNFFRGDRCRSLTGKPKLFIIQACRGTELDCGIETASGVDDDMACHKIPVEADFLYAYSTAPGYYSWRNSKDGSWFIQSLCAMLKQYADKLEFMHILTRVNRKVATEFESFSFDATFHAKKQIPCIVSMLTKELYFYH
#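 Test system: Procaspase-3 D3A mutant, all three cleavage aspartates alanine | Dosing: Single dose, 8.5 µM nominal compound, 0.8% DMSO | Schedule: 1 h preincubation, 2 h reaction | Technique: 405 nm absorbance of p-nitroaniline, reads at 0 and 120 min | Repeats: One well per compound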
# GAA850 FXN act: frataxin GAA850 promoter activation. hit rate 0.56% among 360,000. activation, % at 6 µM. HEK293 lucGAA850 FXN promoter luciferase reporter, 24 h; percent of 10 µM SAHA response. AID 540364;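 active = activation above the average of all compounds screened plus 3 SD, cutoff fixed separately per campaign, cut at about 7.5% in these data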;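 note: 0% = DMSO wells and 100% = 10 µM SAHA wells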
# proCasp7 act: activates human procaspase-7, counter-screen for procaspase-3 activators. hit rate 0.093% among 330,000. activation, % at 8.5 µM. AID 463210. P55210. recombinant procaspase-7, Ac-DEVD-pNA absorbance 405 nm; D23A/D198A/D206A triple mutant, cannot self-cleave; scale: DMSO 0, 5 µM enzyme 100;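 active = percent activation above the screen-wide mean plus 3 SD, cut at about 25% in these data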
# Target sequence (P55210 whole entry D23A/D198A/D206A): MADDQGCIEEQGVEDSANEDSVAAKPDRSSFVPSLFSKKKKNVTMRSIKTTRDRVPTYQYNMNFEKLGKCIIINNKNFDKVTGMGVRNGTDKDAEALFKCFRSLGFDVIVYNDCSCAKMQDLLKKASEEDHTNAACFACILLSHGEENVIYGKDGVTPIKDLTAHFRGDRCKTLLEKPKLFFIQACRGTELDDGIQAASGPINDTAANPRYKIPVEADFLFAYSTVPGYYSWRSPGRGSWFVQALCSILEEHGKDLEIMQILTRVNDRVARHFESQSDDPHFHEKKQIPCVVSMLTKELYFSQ
#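 Assay system: Uncleavable procaspase-7 mutant enzyme / Input: 2 µM procaspase-7 mutant as dispensed / Dosing: single nominal 8.5 µM compound dose, 0.8% DMSO final / Timing: 1 h enzyme–compound preincubation and 2 h substrate reaction, both 25 °C / Detection: p-Nitroaniline absorbance at 405 nm, read at 0 and 120 min / Replication: singlicate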
# procasp7 triplic: counter-screen for procaspase-3 activators: activators of human procaspase-7; 210 tested, under 10 active; shares compounds with proCasp3 act; AID 488941; recombinant procaspase-7, Ac-DEVD-pNA absorbance; asp23/198/206-to-Ala mutant, cannot self-cleave; activation, % at 8.5 µM;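 active = mean activation above a set limit taken from an earlier procaspase-7 screen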;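 note: 0% = DMSO wells and 100% = DMSO plus 5 µM procaspase-7 enzyme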
# proCasp3 confirm: confirmation of human procaspase-3 activators; shares compounds with proCasp3 act; recombinant PC-3 D3A, Ac-DEVD-pNA absorbance 405 nm; 100% is higher-enzyme control; activation, % at 8.5 µM; hit rate 10% among 210; AID 488954;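 active = mean activation above a set limit carried over from the earlier primary screen, cut at about 22% in these data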
# Numbers without * were called inactive; i = inactive; ? = inconclusive; . = no result given. Compounds with a hit are over-represented: about 1.9% of the library has one in this group of screens.
SMILES,Neddylation inh,HIF activator,Calb FLC,proCasp3 act,GAA850 FXN act,proCasp7 act,procasp7 triplic,proCasp3 confirm
O=C(O)c1ccc(Cn2c(SCc3cc(=O)n4cc(Br)ccc4n3)nc3ccsc3c2=O)cc1,.,-2,112*,-11,.,2,.,.
CCN(CC)c1ccc(/C=N/NC(=O)c2cccc(S(=O)(=O)Nc3ccccc3OC)c2)c(O)c1,.,92*,-6,39*,-11,23,15,20
Cc1cc(C)n2nc(-c3ccccc3)cc2n1,.,1,-2,-3,5,-8,.,.
Cc1c(O)ccc2c(CN3CCOCC3)cc(=O)oc12,.,.,34,21*,1,22,-19,-13
Cc1coc2cc3oc(=O)c(CCC(=O)NCCCn4ccnc4)c(C)c3cc12,.,0,1,10,1,12,.,.
Cc1c(/C=C(\C#N)C(=O)NCc2ccccc2)cc(C#N)n1C,-14,0,5,6,2,5,.,.
COc1cc2nc(Nc3ccc(C)c(C)c3)nc(N)c2cc1OC,33,1,-11,2,0,-5,.,.
Cc1cccc(NC(=S)NNC(=O)c2ccccc2Br)c1,-1,3,-4,-2,1,-15,.,.
CN(CCOc1ccccc1)C(=O)c1cc(S(=O)(=O)N2CCOCC2)c(Cl)cc1Cl,3,.,.,.,-4,.,.,.
Cc1c(Cc2ccccc2)sc(/N=C/c2c(O)ccc3ccccc23)c1C(N)=O,.,1,48,32*,2,10,9,26*
O=C(CCCCn1ccc(=O)[nH]c1=O)Nc1ccc(C(=O)O)c(O)c1,29,.,.,.,2,.,.,.
CCOC(=O)c1c(NC(=S)NC)sc2c1CC(C)(C)SC2,-51,0,91*,-11,2,-17,.,.
NC(=O)c1c(NC(=O)c2ccccc2F)sc2c1CCCC2,.,-25,82*,37*,4,-20,-21,-66
Brc1ccccc1/C=N/Nc1ccc2ccccc2n1,30,3,-9,-7,4,-1,.,.
COc1ccc(C2CC(c3cccc(F)c3)=NN2c2ccc(S(N)(=O)=O)cc2)cc1 (stereo not drawn),.,.,.,37*,0,20,-22,-12
CCOC(=O)Cc1ccc(Nc2nc3cc(-c4ccccc4C)sc3c(=O)n2C)cc1,i,.,.,.,0,.,.,.
COc1ccc([C@H]2N[C@]3(CCCN(Cc4ccc(F)cc4)C3=O)[C@H]3C(=O)N(C)C(=O)[C@@H]23)cc1,5,.,.,.,-1,.,.,.
Cc1ccc(NC(=O)CC2NCCNC2=O)cc1Cl (stereo not drawn),-1,1,120*,8,2,-3,.,.
CN(Cc1ccccc1)C(=O)c1ncn2c1C(=O)N(C)CC2,0,.,.,.,1,.,.,.
O=C(Cn1c2ccccc2c(=O)c2ccccc21)Nc1ccccc1F,.,0,21,28*,2,-12,-21,-14
CC(=O)Oc1c(-c2ccc(Br)o2)oc2ccccc2c1=O,.,1,85*,27*,1,24,-4,21*
CCCCNC(=O)C1(C)CCCCN1Cc1ccc(-c2ccccc2)cc1 (stereo not drawn),5,.,.,.,-2,.,.,.
C/C(=N\OCc1ccc(C#N)cc1)c1cc2ccccc2o1,-8,0,78*,6,3,-1,.,.
Cc1nc2c(sc3nc(N4CCOCC4)c4c(c32)CC(C)(C)OC4)c(-c2ccc(Cl)cc2)c1C(=O)O,33,0,-3,26*,0,-9,-8,-5
CCCCn1c(N)c(N(CC(C)C)C(=O)C2CC(=O)N(c3ccc(C)cc3)C2)c(=O)[nH]c1=O (stereo not drawn),15,0,9,22*,1,-7,-1,5
SMILES,Neddylation inh,HIF activator,Calb FLC,proCasp3 act,GAA850 FXN act,proCasp7 act,procasp7 triplic,proCasp3 confirm
COc1ccccc1OCCCCNC(C)(C)C,0,0,-9,26*,2,8,2,2
CC(=O)N1CCC(=NNc2nc3ccccc3[nH]2)CC1,-8,22*,-19,-2,5,9,.,.
O=C(c1cccc([N+](=O)[O-])c1)N1CCN(c2ccc(N3CCOCC3)nn2)CC1,-13,0,1,6,1,8,.,.
O=C(/C=C/c1ccc(F)cc1)c1ccccc1Br,3,2,-16,-12,9.3*,-1,.,.
Cn1c(-c2ccc(C=O)s2)nc2c3ccccc3c3ccccc3c21,.,0,2,46*,-2,-23,-21,-14
CCN1CCN(c2ncnc3c2sc(=S)n3-c2ccccc2)CC1,4,0,8,23*,-1,6,2,4
CC(=O)c1ccc(N(C(=O)Cc2c[nH]c3ccccc23)C(C(=O)NC2CCCCC2)c2cccs2)cc1 (stereo not drawn),-7,1,33,3,-5,5,.,.
C=CCN(c1ccccc1OC)S(=O)(=O)c1cccc(C(=O)OCC(=O)c2c[nH]c3ccccc23)c1,-12,0,-14,22*,-4,-14,3,3
O=c1[nH]nc(CNc2ccc(C(F)(F)F)cc2)c2ccccc12,-5,0,5,7,5,-5,.,.
CC1(C(=O)NCCc2c[nH]c3ccccc23)CCN1Cc1csc2ccccc12 (stereo not drawn),9,.,.,.,-2,.,.,.
COc1ccc(O)c(/C=N/n2c(-c3ccco3)csc2=Nc2cccnc2)c1,21,0,4,-2,2,-9,.,.
Cc1cc(C)c(C#N)c(SCc2nc3ccccc3[nH]2)n1,.,5,7,156*,6,2,-2,5
CCOC(=O)CC(=O)CSc1nc2sc(C)cc2c(=O)n1Cc1ccco1,-3,0,5,59*,0,0,-2,-1
CC(C)NC(=O)Cn1c(SCC(=O)N2CCCc3ccccc32)nc2ccccc21,-4,-1,?,1,-1,-4,.,.
CCC(CC)C(C(=O)NCc1ccccc1)N(C)Cc1ccc(Cl)c(Cl)c1 (stereo not drawn),0,.,.,.,.,.,.,.
O=C(COc1ccc(OCc2ccccc2)cc1)NN=C1CCCC1,-10,0,-3,-7,-1,3,.,.
CCOCCCNC(=O)C(NC(=O)CNC(C)=O)c1ccc(Cl)cc1 (stereo not drawn),4,-1,-2,-15,1,-5,.,.
Cc1cc(C)c(C#N)c(SCc2nnc(-c3ccccc3)o2)n1,9,-3,-8,125*,-15,23,-15,-18
COCCNC(=O)C1(C)CCCN(Cc2cc(-c3ccccc3)on2)C1 (stereo not drawn),-2,.,.,.,3,.,.,.
